Measurements from ChEMBL document CHEMBL1821590, “Novel dihydropyrimidines and its pyrazole derivatives: synthesis and pharmacological screening” (Eur J Med Chem, 2011).
In brackets after ≈: the same amount, converted by molar mass.

Key:
Type in all cases: functional
[1] = tested on: Staphylococcus aureus; assay: Antimicrobial activity against Staphylococcus aureus at 100 ug/ml by agar plate diffusion technique; conditions: read-out: IZ
In short: (§1)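 Agar plate diffusion against E. coli, P. aeruginosa, S. aureus and B. subtilis, with compounds at 25, 50 and 100 µg/mL. Streptomycin as standard.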

[2] = tested on: Staphylococcus aureus; assay: Antimicrobial activity against Staphylococcus aureus at 50 ug/ml by agar plate diffusion technique; conditions: read-out: IZ; in short: as §1
[3] = tested on: Aspergillus niger; assay: Antimicrobial activity against Aspergillus niger at 25 ug/ml by paper disc method; conditions: read-out: IZ
In short: (§2)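 Paper disc method against A. niger and C. albicans, with compounds at 25, 50 and 100 µg/mL. Amphotericin-B as standard.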

[4] = tested on: Bacillus subtilis; assay: Antimicrobial activity against Bacillus subtilis at 100 ug/ml by agar plate diffusion technique; conditions: read-out: IZ; in short: as §1
[5] = tested on: Metaphire posthuma; assay: Anthelmintic activity against Pheretima posthuma assessed as time taken for parasite death at 0.2% w/v
In short: (§3)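 Earthworms (Pheretima posthuma, spelled Perituma posthuma in text) exposed to test compounds at 0.1, 0.2 and 0.5% w/v. Albendazole served as standard, with an untreated control. Paralysis was recorded as the time until worms became motionless, then time to death was recorded, in minutes. Each value is the mean of three determinations with S.D.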

[6] = tested on: Aspergillus niger; assay: Antimicrobial activity against Aspergillus niger at 50 ug/ml by paper disc method; conditions: read-out: IZ; in short: as §2
[7] = tested on: Metaphire posthuma; assay: Anthelmintic activity against Pheretima posthuma assessed as time taken for parasite death at 0.5% w/v; in short: as §3
[8] = tested on: Escherichia coli; assay: Antimicrobial activity against Escherichia coli at 25 ug/ml by agar plate diffusion technique; conditions: read-out: IZ; in short: as §1
[9] = Antioxidant activity assessed as nitric oxide radical scavenging activity after 150 mins
In short: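 10 mM sodium nitroprusside (4 mL), PBS pH 7.4 (1 mL) and sample or ascorbic acid in DMSO (1 mL, 12.5–100 µg/mL), incubated 150 min at 25 °C. Nitrite detected with sulphanilic acid (5 min) then naphthylethylenediamine (30 min, diffused light). Read at […]. Triplicate. % inhibition = [1 − (Vt/Vc)] × 100. IC50 derived from it.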

[10] = tested on: Escherichia coli; assay: Antimicrobial activity against Escherichia coli at 100 ug/ml by agar plate diffusion technique; conditions: read-out: IZ; in short: as §1
[11] = tested on: Candida albicans; assay: Antimicrobial activity against Candida albicans at 50 ug/ml by paper disc method; conditions: read-out: IZ; in short: as §2
[12] = Antioxidant activity assessed as hydrogen peroxide scavenging activity after 10 mins
In short: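 H2O2 (20 mM) in PBS pH 7.4. 1 mL of sample or ascorbic acid in methanol (12.5–100 µg/mL) added to 2 mL H2O2 solution. A230 read after 10 min. % inhibition = [1 − (Vt/Vc)] × 100. Triplicate, averaged. IC50 derived from % inhibition across concentrations.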

[13] = Antioxidant activity assessed as potassium ferricyanide ion reducing power after 20 mins
In short: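 Oyaizu method. Samples or ascorbic acid in DMF (12.5–100 µg/mL) mixed with 0.2 M phosphate buffer pH 6.6 and 1% potassium ferricyanide, 20 min at 50 °C. 10% TCA added, centrifuged. Supernatant mixed with water and 0.1% FeCl3, read at 700 nm. % = [(Vt/Vc) − 1] × 100. IC50 derived.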

[14] = tested on: Pseudomonas aeruginosa; assay: Antimicrobial activity against Pseudomonas aeruginosa at 100 ug/ml by agar plate diffusion technique; conditions: read-out: IZ; in short: as §1
[15] = tested on: Metaphire posthuma; assay: Anthelmintic activity against Pheretima posthuma assessed as time taken for complete parasite paralysis at 0.1% w/v
In short: (§4)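 Earthworms (Pheretima posthuma) exposed to test solutions at 0.1, 0.2 and 0.5% w/v; time in minutes to complete paralysis (worms motionless) recorded. Albendazole as standard. Mean of three determinations ± S.D.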

[16] = tested on: Aspergillus niger; assay: Antimicrobial activity against Aspergillus niger at 100 ug/ml by paper disc method; conditions: read-out: IZ; in short: as §2
[17] = Antioxidant activity assessed as inhibition of lipid peroxidation using egg lecithin liposomes incubated for 1 hr
In short: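 Egg lecithin (3 mg/mL, phosphate buffer pH 7.4) sonicated 10 min to form liposomes. Sample or ascorbic acid (12.5–100 µg/mL) added. Peroxidation induced with FeCl3 and L-ascorbic acid, 1 h at 37 °C. Stopped with HCl/TCA/TBA/BHA, boiled 15 min, centrifuged, supernatant read at 532 nm. Triplicate. % inhibition vs control. IC50 derived.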

[18] = tested on: Pseudomonas aeruginosa; assay: Antimicrobial activity against Pseudomonas aeruginosa at 50 ug/ml by agar plate diffusion technique; conditions: read-out: IZ; in short: as §1
[19] = tested on: Bacillus subtilis; assay: Antimicrobial activity against Bacillus subtilis at 25 ug/ml by agar plate diffusion technique; conditions: read-out: IZ; in short: as §1
[20] = tested on: Bacillus subtilis; assay: Antimicrobial activity against Bacillus subtilis at 50 ug/ml by agar plate diffusion technique; conditions: read-out: IZ; in short: as §1
[21] = tested on: Metaphire posthuma; assay: Anthelmintic activity against Pheretima posthuma assessed as time taken for parasite death at 0.1% w/v; in short: as §3
[22] = tested on: Pseudomonas aeruginosa; assay: Antimicrobial activity against Pseudomonas aeruginosa at 25 ug/ml by agar plate diffusion technique; conditions: read-out: IZ; in short: as §1
[23] = tested on: Metaphire posthuma; assay: Anthelmintic activity against Pheretima posthuma assessed as time taken for complete parasite paralysis at 0.2% w/v; in short: as §4
[24] = Antiinflammatory activity assessed as inhibition of albumin denaturation at 100 ug/ml by UV-visible spectrophotometry
In short: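 Compounds dissolved in minimal DMF, diluted in PBS pH 7.4 (final DMF <2.5%). 1 mL test solution (100 µg/mL) plus 1 mL 1% albumin in PBS, 15 min at 27 ± 1 °C, then heated 10 min at 60 ± 1 °C. After cooling, turbidity read at 660 nm. % inhibition = [(Vt/Vc) − 1] × 100 against a no-drug control. Triplicate, averaged. Diclofenac standard.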

[25] = tested on: Candida albicans; assay: Antimicrobial activity against Candida albicans at 25 ug/ml by paper disc method; conditions: read-out: IZ; in short: as §2
[26] = tested on: Candida albicans; assay: Antimicrobial activity against Candida albicans at 100 ug/ml by paper disc method; conditions: read-out: IZ; in short: as §2
[27] = tested on: Escherichia coli; assay: Antimicrobial activity against Escherichia coli at 50 ug/ml by agar plate diffusion technique; conditions: read-out: IZ; in short: as §1
[28] = tested on: Staphylococcus aureus; assay: Antimicrobial activity against Staphylococcus aureus at 25 ug/ml by agar plate diffusion technique; conditions: read-out: IZ; in short: as §1
[29] = tested on: Metaphire posthuma; assay: Anthelmintic activity against Pheretima posthuma assessed as time taken for complete parasite paralysis at 0.5% w/v; in short: as §4

Compound | zone of inhibition at 100 µg/mL [1] [mm] | zone of inhibition at 50 µg/mL [2] [mm] | zone of inhibition at 25 µg/mL [3] [mm] | zone of inhibition at 100 µg/mL [4] [mm] | Time [5] [min] | zone of inhibition at 50 µg/mL [6] [mm] | Time [7] [min] | zone of inhibition at 25 µg/mL [8] [mm] | IC50 [9] [µg/mL] | zone of inhibition at 100 µg/mL [10] [mm] | zone of inhibition at 50 µg/mL [11] [mm] | IC50 [12] [µg/mL] | IC50 [13] [µg/mL] | zone of inhibition at 100 µg/mL [14] [mm] | Time [15] [min] | zone of inhibition at 100 µg/mL [16] [mm] | IC50 [17] [µg/mL] | zone of inhibition at 50 µg/mL [18] [mm] | zone of inhibition at 25 µg/mL [19] [mm] | zone of inhibition at 50 µg/mL [20] [mm] | other results
CSc1nc(-c2ccccc2Cl)c(C#N)c(=O)n1C | 16.8 | 12.3 | 10.6 | 28.8 | 55.8 | 10.6 | 50.24 | 9.64 | 81 (≈ 278 µM) | 12.4 | 13.8 | 67 (≈ 230 µM) | 76 (≈ 260 µM) | 12 | 55.29 | 17.5 | 72 (≈ 247 µM) | 10.4 | 14.2 | 19.3 | Time [21]: 72.39 min; zone of inhibition at 25 µg/mL [22]: 8.52 mm; Time [23]: 40.27 min; inhibition [24]: 72.2%; zone of inhibition at 25 µg/mL [25]: 9.18 mm; zone of inhibition at 100 µg/mL [26]: 20.8 mm; zone of inhibition at 50 µg/mL [27]: 10.2 mm; zone of inhibition at 25 µg/mL [28]: 9.4 mm; Time [29]: 40.61 min
Cn1c(NN)nc(-c2ccc(Cl)cc2)c(C#N)c1=O | 20.6 | 15.5 | 14.6 | 24.1 | 46.45 | 16.8 | 42.54 | 8.18 | 59 (≈ 214 µM) | 12.4 | 15.7 | 41 (≈ 149 µM) | 44 (≈ 160 µM) | 14.9 | 42.1 | 21.4 | 46 (≈ 167 µM) | 10.2 | 10.2 | 16 | Time [21]: 58.3 min; zone of inhibition at 25 µg/mL [22]: 7.64 mm; Time [23]: 40.13 min; inhibition [24]: 61.2%; zone of inhibition at 25 µg/mL [25]: 12.8 mm; zone of inhibition at 100 µg/mL [26]: 17.3 mm; zone of inhibition at 50 µg/mL [27]: 10.9 mm; zone of inhibition at 25 µg/mL [28]: 11.2 mm; Time [29]: 37.67 min
